In article PMC4415995 (Advances in Therapy, 2015):
Read-outs that look alike come from different tables or passages of the source. Marks after values point to notes of the source that are not given here.

Legend:
[1] = assay type: in vivo, human; conditions: for AUC / AUC(0-inf) / Cmax / half-life / Tmax: human, plasma, oral; for Cmax: C max
How it was run: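 Oral doses of 0.5–5 mg once daily for 7 days, given with 150 mL water before a standardized ~600 kcal breakfast. Venous blood was drawn pre-dose and 0.25–24 h after dosing on Days 1 and 7, and pre-breakfast on Days 9–11. Urine was pooled at 4 °C over intervals. Samples were stored at −70 °C. Parent and active O-deethyl metabolite were measured by solid-phase extraction and LC–MS/MS with deuterated internal standards. Parameters were non-compartmental; metabolite ratio was AUCτ(M2)/AUCτ(parent).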

[2] = system: Japanese patients with T2DM; experiment: Serum insulin concentrations, 7-day once-daily dosing; assay type: in vivo, human
[3] = system: Japanese patients with T2DM; experiment: Adverse events, 7-day once-daily dosing; assay type: in vivo, human; conditions: for ALT increased / Blood urine present / Constipation / Dermatitis contact / Diarrhea / Headache / Pruritus / γ-GTP increased: N = 8
How it was run: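 Randomized, single-blind, placebo-controlled, parallel-group study in Japanese T2DM outpatients (HbA1c 6.9–10.5%, FPG ≥126 mg/dL, stable diet 4 weeks, age 20–74 y). Test compound 0.5, 1, 2.5 or 5 mg or placebo was given orally once daily for 7 days before breakfast. Safety set was all dosed patients. AEs were coded in MedDRA 12.1 and graded mild/moderate/severe, with drug relation judged by the investigator. Labs, vital signs, body weight and ECG were also recorded.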

SMILES: CCOc1ccc(Cc2cc([C@@H]3S[C@H](CO)[C@@H](O)[C@H](O)[C@H]3O)c(OC)cc2C)cc1 [Luseogliflozin, (1S)-1,5-anhydro-1-[5-(4-ethoxybenzyl)-2-methoxy-4-methylphenyl]-1-thio-D-glucitol]
- Ae0–24 ([1]; 0.5 mg luseogliflozin OD, Day 1, urine): 3.76 ± 0.832 % of dose
- Ae0–24 ([1]; 0.5 mg luseogliflozin OD, Day 7, urine): 4.56 ± 1.04 % of dose
- Ae0–24 ([1]; 1 mg luseogliflozin OD, Day 1, urine): 4.06 ± 0.497 % of dose
- Ae0–24 ([1]; 1 mg luseogliflozin OD, Day 7, urine): 4.30 ± 0.875 % of dose
- Ae0–24 ([1]; 2.5 mg luseogliflozin OD, Day 1, urine): 4.51 ± 1.13 % of dose
- Ae0–24 ([1]; 2.5 mg luseogliflozin OD, Day 7, urine): 4.79 ± 1.09 % of dose
- Ae0–24 ([1]; 5 mg luseogliflozin OD, Day 1, urine): 4.11 ± 0.763 % of dose
- Ae0–24 ([1]; 5 mg luseogliflozin OD, Day 7, urine): 4.56 ± 0.617 % of dose
- accumulation after multiple doses ([1]; AUCinf Day 1 vs AUCτ Day 7 comparable): does not accumulate
- dose proportionality for C max and AUCτ (power model) ([1]; Day 7, 0.5-5 mg): dose proportionality
- AUC ([1]; 0.5 mg): 179 ± 32.6 ng·h/mL
- AUC(0-inf) ([1]; 0.5 mg): 171 ± 38.4 ng·h/mL
- Cmax ([1]; 0.5 mg, 0.5 mg luseogliflozin OD, Day 1, plasma): 21.9 ± 2.88 ng/mL
- Cmax ([1]; 0.5 mg, 0.5 mg luseogliflozin OD, Day 7, plasma): 25.6 ± 4.25 ng/mL
- half-life ([1]; 0.5 mg, t 1/2, 0.5 mg luseogliflozin OD, Day 1, plasma): 9.86 ± 1.57 h
- half-life ([1]; 0.5 mg, t 1/2, 0.5 mg luseogliflozin OD, Day 7, plasma): 10.5 ± 1.03 h
- Tmax ([1]; 0.5 mg, t max, 0.5 mg luseogliflozin OD, Day 1, plasma): 0.857 ± 0.556 h
- Tmax ([1]; 0.5 mg, t max, 0.5 mg luseogliflozin OD, Day 7, plasma): 0.643 ± 0.244 h
- AUC ([1]; 1 mg): 370 ± 55.5 ng·h/mL
- AUC(0-inf) ([1]; 1 mg): 357 ± 53.9 ng·h/mL
- Cmax ([1]; 1 mg, 1 mg luseogliflozin OD, Day 1, plasma): 43.7 ± 10.8 ng/mL
- Cmax ([1]; 1 mg, 1 mg luseogliflozin OD, Day 7, plasma): 52.3 ± 10.9 ng/mL
- half-life ([1]; 1 mg, t 1/2, 1 mg luseogliflozin OD, Day 1, plasma): 9.61 ± 1.34 h
- half-life ([1]; 1 mg, t 1/2, 1 mg luseogliflozin OD, Day 7, plasma): 10 ± 1.37 h
- Tmax ([1]; 1 mg, t max, 1 mg luseogliflozin OD, Day 1, plasma): 0.688 ± 0.259 h
- Tmax ([1]; 1 mg, t max, 1 mg luseogliflozin OD, Day 7, plasma): 0.688 ± 0.259 h
- AUC ([1]; 2.5 mg): 899 ± 148 ng·h/mL
- AUC(0-inf) ([1]; 2.5 mg): 864 ± 132 ng·h/mL
- Cmax ([1]; 2.5 mg, 2.5 mg luseogliflozin OD, Day 1, plasma): 119 ± 27 ng/mL
- Cmax ([1]; 2.5 mg, 2.5 mg luseogliflozin OD, Day 7, plasma): 136 ± 42 ng/mL
- half-life ([1]; 2.5 mg, t 1/2, 2.5 mg luseogliflozin OD, Day 1, plasma): 9.24 ± 0.928 h
- half-life ([1]; 2.5 mg, t 1/2, 2.5 mg luseogliflozin OD, Day 7, plasma): 9.2 ± 0.71 h
- Tmax ([1]; 2.5 mg, t max, 2.5 mg luseogliflozin OD, Day 1, plasma): 0.625 ± 0.354 h
- Tmax ([1]; 2.5 mg, t max, 2.5 mg luseogliflozin OD, Day 7, plasma): 1 ± 0.886 h
- AUC ([1]; 5 mg): 1880 ± 318 ng·h/mL
- AUC(0-inf) ([1]; 5 mg): 1690 ± 271 ng·h/mL
- Cmax ([1]; 5 mg, 5 mg luseogliflozin OD, Day 1, plasma): 243 ± 45.7 ng/mL
- half-life ([1]; 5 mg, t 1/2, 5 mg luseogliflozin OD, Day 1, plasma): 8.96 ± 1.11 h
- half-life ([1]; 5 mg, t 1/2, 5 mg luseogliflozin OD, Day 7, plasma): 9.54 ± 1.26 h
- Tmax ([1]; 5 mg, t max, 5 mg luseogliflozin OD, Day 1, plasma): 0.625 ± 0.231 h
- Tmax ([1]; 5 mg, t max, 5 mg luseogliflozin OD, Day 7, plasma): 0.688 ± 0.259 h
- half-life ([1]; mean t 1/2, all four doses (0.5-5 mg)): ~10 h
- Tmax ([1]; t max (mean), across 0.5-5 mg doses, Days 1 and 7, plasma): 0.625 to 1 h
- Serum insulin AUC0–4h (after breakfast) ([2]; 0.5 mg OD, Day 1): 95.0 ± 33.9 μIU h/mL
- Serum insulin AUC0–4h (after breakfast) LS mean difference vs placebo (95% CI) ([2]; 0.5 mg OD, Day 1): −13.8 (−43.1, 15.6) μIU h/mL
- Serum insulin AUC0–4h (after breakfast) ([2]; 0.5 mg OD, Day 7): 81.4 ± 39.4 μIU h/mL
- Serum insulin AUC0–4h (after breakfast) LS mean difference vs placebo (95% CI) ([2]; 0.5 mg OD, Day 7): −32.3 (−62.8, −1.82)* μIU h/mL
- Serum insulin AUC0–4h (after breakfast) ([2]; 1 mg OD, Day 1): 161 ± 67.9 μIU h/mL
- Serum insulin AUC0–4h (after breakfast) LS mean difference vs placebo (95% CI) ([2]; 1 mg OD, Day 1): −12.1 (−39.4, 15.3) μIU h/mL
- Serum insulin AUC0–4h (after breakfast) ([2]; 1 mg OD, Day 7): 125 ± 43.4 μIU h/mL
- Serum insulin AUC0–4h (after breakfast) LS mean difference vs placebo (95% CI) ([2]; 1 mg OD, Day 7): −36.1 (−64.5, −7.72)* μIU h/mL
- Serum insulin AUC0–4h (after breakfast) ([2]; 2.5 mg OD, Day 1): 101 ± 56.1 μIU h/mL
- Serum insulin AUC0–4h (after breakfast) LS mean difference vs placebo (95% CI) ([2]; 2.5 mg OD, Day 1): −32.7 (−60.4, −4.93)* μIU h/mL
- Serum insulin AUC0–4h (after breakfast) ([2]; 2.5 mg OD, Day 7): 75.1 ± 29.4 μIU h/mL
- Serum insulin AUC0–4h (after breakfast) LS mean difference vs placebo (95% CI) ([2]; 2.5 mg OD, Day 7): −56.7 (−85.4, −27.9)* μIU h/mL
- Serum insulin AUC0–4h (after breakfast) ([2]; 5 mg OD, Day 1): 190 ± 118 μIU h/mL
- Serum insulin AUC0–4h (after breakfast) LS mean difference vs placebo (95% CI) ([2]; 5 mg OD, Day 1): −17.0 (−44.8, 10.8) μIU h/mL
- Serum insulin AUC0–4h (after breakfast) ([2]; 5 mg OD, Day 7): 157 ± 82.5 μIU h/mL
- Serum insulin AUC0–4h (after breakfast) LS mean difference vs placebo (95% CI) ([2]; 5 mg OD, Day 7): −28.6 (−57.5, 0.198) μIU h/mL
- ALT increased ([3]; 0.5 mg OD for 7 days): 0 number of subjects
- Blood urine present ([3]; 0.5 mg OD for 7 days): 0 number of subjects
- Constipation ([3]; 0.5 mg OD for 7 days): 1 number of subjects
- Dermatitis contact ([3]; 0.5 mg OD for 7 days): 0 number of subjects
- Diarrhea ([3]; 0.5 mg OD for 7 days): 1 number of subjects
- Headache ([3]; 0.5 mg OD for 7 days): 1 number of subjects
- Pruritus ([3]; 0.5 mg OD for 7 days): 1 number of subjects
- γ-GTP increased ([3]; 0.5 mg OD for 7 days): 0 number of subjects
- ALT increased ([3]; 1 mg OD for 7 days): 0 number of subjects
- Blood urine present ([3]; 1 mg OD for 7 days): 0 number of subjects
- Constipation ([3]; 1 mg OD for 7 days): 0 number of subjects
- Dermatitis contact ([3]; 1 mg OD for 7 days): 1 number of subjects
- Diarrhea ([3]; 1 mg OD for 7 days): 0 number of subjects
- Headache ([3]; 1 mg OD for 7 days): 0 number of subjects
- Pruritus ([3]; 1 mg OD for 7 days): 0 number of subjects
- γ-GTP increased ([3]; 1 mg OD for 7 days): 0 number of subjects
- ALT increased ([3]; 2.5 mg OD for 7 days): 1 number of subjects
- Blood urine present ([3]; 2.5 mg OD for 7 days): 0 number of subjects
- Constipation ([3]; 2.5 mg OD for 7 days): 0 number of subjects
- Dermatitis contact ([3]; 2.5 mg OD for 7 days): 0 number of subjects
- Diarrhea ([3]; 2.5 mg OD for 7 days): 0 number of subjects
- Headache ([3]; 2.5 mg OD for 7 days): 0 number of subjects
- Pruritus ([3]; 2.5 mg OD for 7 days): 0 number of subjects
- γ-GTP increased ([3]; 2.5 mg OD for 7 days): 1 number of subjects
- ALT increased ([3]; 5 mg OD for 7 days): 0 number of subjects
- Blood urine present ([3]; 5 mg OD for 7 days): 1 number of subjects
- Constipation ([3]; 5 mg OD for 7 days): 0 number of subjects
- Dermatitis contact ([3]; 5 mg OD for 7 days): 0 number of subjects
- Diarrhea ([3]; 5 mg OD for 7 days): 0 number of subjects
- Headache ([3]; 5 mg OD for 7 days): 1 number of subjects
- Pruritus ([3]; 5 mg OD for 7 days): 0 number of subjects
- γ-GTP increased ([3]; 5 mg OD for 7 days): 0 number of subjects
- episodes of hypoglycemia ([3]; 0.5-5 mg OD for 7 days): no episodes
- serious AEs or AEs leading to discontinuation ([3]; 0.5-5 mg OD for 7 days): no serious AEs
- severity of adverse events ([3]; 0.5-5 mg OD for 7 days): mild
- urinary tract/genital infection ([3]; 0.5-5 mg OD for 7 days): no episodes
